# Assay outcomes as filed in PubChem.
# An excerpt weighted towards active compounds, which were near 5.7% of everything screened.
# Mdm2-MdmX inh = inhibitors of human Mdm2-MdmX association, primary screen, cell-based, luminescence, split luciferase, SaOS-2, uHTS. Protein Mdm4 (Homo sapiens) + E3 ubiquitin-protein ligase Mdm2 (Homo sapiens), …. SaOS-2 split-luciferase Mdm2/MdmX complementation. inhibition, % at 8 µM. actives 3% (n = 330,000). AID 485346, 2010;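 active = inhibition of at least 50% at 8 µM in the primary screen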
# T cruzi repl = inhibitors of intracellular T. cruzi growth, primary screen, luminescence, NIH3T3 host cells; inhibition, % (test concentration not listed); AID 1885, 2009; actives 1.4% (n = 300,000); T. cruzi beta-gal in NIH3T3, 90 h;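 active = mean inhibition across valid replicates above about 55%, limit read from the data; inconclusive = mean below that limit but half or more replicates reach it; inactive = mean below it, under half of replicates reach it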;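 note: signal also drops with host cell toxicity which is not excluded here; 0% = plate median of DMSO wells and 100% = zero luminescence signal; higher percent means less beta-gal luminescence so fewer parasites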
#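 Material: NIH/3T3 host cells with β-galactosidase reporter T. cruzi; Input: 5,000 host fibroblasts per well; Medium: DMEM, 2% fetal bovine serum; Compound: 50 nL DMSO compound solution per well; Schedule: 3 h host attachment, then at least 90 h co-culture; Detection: luminescent β-galactosidase signal after 60 min lysis.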
# Beta cell apopt = inhibitors of cytokine-induced beta cell apoptosis, primary screen, luminescence; INS-1E cytokine-induced death, ATP luminescence, 48 h; percent of positive-control rescue, neutral wells zero; protection from apoptosis, % (concentration not given with the values); actives 0.8% (n = 300,000); AID 435005, 2010;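 active = Every replicate reaches about 75%, or at least half do and their mean reaches it too, limit read from the data; inconclusive = At least half of replicates reach the limit but their mean does not; inactive = Under half of replicates reach the limit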;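 note: 0% = cytokine-treated negative control wells and 100% = positive control rescue; higher means more ATP so stronger rescue from cytokine killing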
# SKKanGAS inh = S. pyogenes SKKanGAS growth inhibitors in kanamycin, primary screen, streptokinase expression inhibitor project, SKKanGAS strain, BacTiter-Glo luminescence | 6 h | inhibition, % at 7.5 µM | actives 1.3% (n = 300,000) | AID 1662, 2009;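 active = mean replicate score, as percent of positive control median, at least 50; inconclusive = mean below 50 but one replicate at or above 50; inactive = mean and every replicate below 50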;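 note: strain carries kanamycin resistance gene driven by streptokinase promoter and grows in 40 µg/ml kanamycin; loss of luminescence reflects streptokinase promoter inhibition or plain growth inhibition; 0% = median of DMSO wells and 100% = positive control at its reference dose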
# Calb FLC = C. albicans growth inhibition with fluconazole, primary screen, CaCi-2 strain, Alamar Blue fluorescence; AID 1979, 2009; growth inhibition, % (concentration not given with the values); actives 0.57% (n = 300,000); C. albicans CaCi-2 (fluconazole-resistant clinical isolate) + fluconazole, 48 h;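 active = growth inhibition above about 58% in most replicates, limit read from the data, passing the limit was not always enough; inconclusive = exactly half the replicates above a set limit; inactive = most replicates below a set limit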;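 note: all wells also contain fluconazole at 8 µg/ml as a sub-toxic cotreatment; 0% = median of DMSO wells and 100% = median of geldanamycin control wells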
# CSC inhib = cancer stem cell viability inhibitors, primary screen, luminescence. cancer stem cell-like cells viability. inhibition, % at 7.5 µM. actives 1.1% (n = 300,000); in the data active = inhibition above about 75%; inconclusive = no clear call, values can overlap the other calls; tested in HMLE shEcad cells
# * marks the source's active call; other numbers are inactive results; u = inconclusive; x = no result shown.
SMILES,Mdm2-MdmX inh,T cruzi repl,Beta cell apopt,SKKanGAS inh,Calb FLC,CSC inhib
COc1ccc(C2C(Oc3ccccc3)C(=O)N2c2cc(C)ccc2C)cc1OC (stereo not given),-30,60*,2,11,31,11
Clc1cc(/C=N\NC2=NCCN2)cc(Cl)n1,24,70*,-7,-2,9,-16
CC(=O)Oc1c(Cl)cc(Cl)cc1/C=C/c1ccc2ccccc2n1,9,-11,13,-14,23,109*
COCCNC(=O)CN(Cc1ccccc1)C(=O)CCC(=O)Nc1nccs1,9,-12,1,-1,-6,-6
CC12CCC(C(=O)N(CSC(=S)N/N=C\c3ccccc3O)C1=O)C2(C)C (stereo not given),19,-45,24,108*,4,x
COc1ccccc1/C=C(/CC(=O)NCc1ccc2c(c1)OCO2)c1nc2ccccc2s1,0,55*,8,11,-3,37
COc1ccccc1NC(=S)N1CCC(c2nc3cc(C)c(C)cc3[nH]2)CC1,11,14,1,0,-5,-8
COc1cc2nc(N(CCCN(C)C)C(=O)c3ccc(S(=O)(=O)N4CCc5ccccc5C4)cc3)sc2cc1OC,30,57*,x,-6,10,-5
Cc1ccc(S(=O)(=O)Nc2ccccc2-c2nc3ccccc3[nH]c2=O)cc1,28,x,3,x,x,x
Cc1nn(CC(=O)NCc2ccccc2)c(=O)c2ccccc12,-16,4,0,2,-16,x
Cc1c(CCC(=O)NCCCC(=O)O)c(=O)oc2cc3oc4c(c3cc12)CCCC4,-34,1,-7,6,9,-18
Cc1cccc(NS(=O)(=O)c2ccc(-n3cccn3)cc2)c1C,27,19,8,6,-32,-14
COC(=O)C(Cc1cnc(Cl)s1)(C(=O)OC)c1ccc(C(F)(F)F)cc1[N+](=O)[O-],-5,-10,0,1,9,4
Cc1cccc(C(=O)OCC(=O)NCCNC(=O)COC(=O)c2cccc(C)c2C)c1C,-16,-6,-2,1,24,-2
CCNC(=O)NC(=O)CSc1ccc(S(=O)(=O)N(C)C2CCCCC2)cn1,-20,x,-4,x,x,-15
COc1ccc(C(C)NC(=O)CC23CC4CC(CC(C4)C2)C3)cc1 (stereo not given),21,19,3,12,-12,10
CC1(C)CC2CC(C)(CN2C(=O)c2ccc([N+](=O)[O-])cc2[N+](=O)[O-])C1 (stereo not given),-2,97*,-3,-15,2,-6
CC(=O)Nc1ccc(NC(=O)Nc2ccc3c(c2)N(C)C(=O)CS3)cc1,40,-17,-3,8,11,-16
CNc1oc(/C=C/c2cccc(OC)c2)nc1C#N,-41,-3,0,-12,12,18
CC[n+]1c(/C=C/C=C/N(C(C)=O)c2ccccc2)sc2ccccc21,17,29,13,6,89*,30
CCOC(=O)N1CCN(C(=O)c2ccc3c(c2)NC(=O)/C(=C\c2ccc(OC)c(OC)c2)S3)CC1,38,21,x,101*,9,4
O=C(CSc1nc(-c2ccc(Cl)cc2)[nH]c(=O)n1)Nc1cccc(Cl)c1,11,-15,-11,59*,-8,49
CC(C)(C)NCC1(CO)SC(N)=NC1=O (stereo not given),3,57*,-8,-11,4,2
Cc1ccc(NC(=O)c2ccc([N+](=O)[O-])o2)cc1S(=O)(=O)N1CCOCC1,18,9,94*,25,65,2
c1cncc(-c2ccc3ncnc(NCc4cccs4)c3c2)c1,17,x,-1,x,x,x
SMILES,Mdm2-MdmX inh,T cruzi repl,Beta cell apopt,SKKanGAS inh,Calb FLC,CSC inhib
CC(=O)Oc1ccc(-c2csc(Nc3ccc(Cl)cn3)n2)cc1,18,39,x,34,-38,95*
COc1ccc2ccc3c(c2c1)N=CC1(O3)N(C)c2ccccc2C1(C)C (stereo not given),32,10,-8,93*,46,17
NC(=S)N/N=C/c1ccc(/C=N/NC(N)=S)cc1,-6,-8,-4,-1,-5,13
CNc1ncnc2c1ncn2[C@@H]1O[C@H](CO)[C@@H](O)[C@H]1O,0,x,2,x,x,-2
C/C(=N\NC(=O)c1cc(C)nc2ccccc12)c1ccncc1,-14,-4,-3,-4,-13,x
CN(CC(=O)Nc1ccccc1Br)C(=O)CCSc1ccc(F)cc1,19,-8,5,-2,1,-18
c1ccc(-c2nc(NCC3CCCO3)c3ccccc3n2)nc1 (stereo not given),13,27,115*,14,-39,-6
O=C(OCc1c(F)cccc1Cl)c1cnc2ccccc2n1,16,-5,4,3,-9,-1
CCn1cc(C(=O)O)c(=O)c2cc(F)c(N3CCN(S(=O)(=O)c4ccc(NC(C)=O)cc4)CC3)cc21,-2,-2,-1,53*,-1,-29
CC(C)CN(C(=O)CN(C)CC(=O)Nc1ccc(Cl)c(C(F)(F)F)c1)c1c(N)n(CC(C)C)c(=O)[nH]c1=O,11,x,-12,x,x,2
O=C1C2=C(NC(=S)NC2c2ccc(Cl)cc2)NC(c2ccc(Cl)cc2)N1c1ccc(Cl)cc1 (stereo not given),1,57*,-12,105*,25,101*
S=C(Nc1ccc(Cl)cc1)Nc1ccc2c(c1)OCCO2,-21,x,-6,x,81*,-5
CCN1CCN(c2ncnc3scc(-c4ccc(C)cc4)c23)CC1,20,7,-3,3,-17,-39
O=C(NC(=S)N1CCN(c2ccc(O)cc2)CC1)c1cccs1,-30,-28,6,-13,-4,35
CCCCn1c(O)c(N=NC(=O)c2ccccc2NS(=O)(=O)c2cccs2)c2ccccc21,29,-3,3,71*,44,-20
Cn1c(SCc2ccc([N+](=O)[O-])cc2)nnc1-c1ccncc1,19,-14,4,-3,1,-5
Cc1ccnc(NS(=O)(=O)c2ccc(NC(=O)c3ccc([N+](=O)[O-])s3)cc2)n1,18,67*,-9,2,9,27
Cc1ccc(Sc2ccc(CN3CCCC3)cc2[N+](=O)[O-])cc1,12,88*,5,-21,-38,1
O=C1c2cccc(OCC(=O)N3CCCc4ccccc43)c2CCN1Cc1ccccc1,30,16,8,18,45,88*
